Measurements as given in article PMC8416640 (Biochemistry and Biophysics Reports, 2021).

Assays:
[1] = target: ccT2R200-1 (Cyprinus carpio, UniProt A0A2Z6FB23); format: cell-based, common carp (Cyprinus carpio); details: for response of ccT2R200-1 in screening of bitter compounds: single screening concentration per compound, vs control buffer
[2] = target: ccT2R200-2 (Cyprinus carpio, UniProt A0A2Z6FB19); format: cell-based, common carp (Cyprinus carpio); details: for response of ccT2R200-2 in screening of bitter compounds: single screening concentration per compound, vs control buffer
[3] = target: ccT2R201 (Cyprinus carpio, UniProt A0A2Z6FB59); format: cell-based, common carp (Cyprinus carpio); details: for response of ccT2R201 in screening of bitter compounds: single screening concentration per compound, vs control buffer
Method in brief: (§1)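 Transient co-transfection of HEK293T cells with a pEAK10 vector carrying the carp receptor (cloned from lip cDNA or head genomic DNA) with an N-terminal sst tag (first 45 residues of rat somatostatin receptor 3), human Gα16gust44 and mt-apoclytin-II. Cells were exposed to each bitter test compound at one fixed screening concentration. Luminescence was read as area under the curve in RLU. More than three independent experiments were run in duplicate or triplicate, with paired t-tests.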

[4] = test system: ccT2R203-1; format: cell-based, common carp (Cyprinus carpio); details: for response of ccT2R203-1 in screening of bitter compounds: single screening concentration per compound, vs control buffer
[5] = test system: ccT2R202-2; format: cell-based, common carp (Cyprinus carpio); details: single screening concentration per compound, vs control buffer
Method in brief: as §1

[6] = test system: drT2R3a; details: approximate, one range for four receptors; cited from earlier work
[7] = test system: drT2R1; details: drT2R1, approximate, one range for four receptors; cited from earlier work
[8] = test system: mfT2R1; details: mfT2R1, approximate, one range for four receptors; cited from earlier work
[9] = test system: lcT2R01; details: lcT2R01, approximate, one range for four receptors; cited from earlier work
[10] = test system: ccT2R202-1; format: cell-based, common carp (Cyprinus carpio); details: single screening concentration per compound, vs control buffer
Method in brief: as §1

[11] = test system: drT2R4; details: zebrafish receptor; cited from earlier work

ccT2R200-1, sequence (A0A2Z6FB23 1-321): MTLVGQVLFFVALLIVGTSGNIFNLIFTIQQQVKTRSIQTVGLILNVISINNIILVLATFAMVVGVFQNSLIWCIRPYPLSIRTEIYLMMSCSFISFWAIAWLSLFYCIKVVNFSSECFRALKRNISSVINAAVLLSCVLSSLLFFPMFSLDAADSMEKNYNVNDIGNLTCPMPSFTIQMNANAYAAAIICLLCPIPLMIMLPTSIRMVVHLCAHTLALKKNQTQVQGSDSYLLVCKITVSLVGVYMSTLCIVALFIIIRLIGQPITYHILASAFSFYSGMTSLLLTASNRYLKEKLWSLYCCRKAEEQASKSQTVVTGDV
ccT2R201, sequence (A0A2Z6FB59 1-327): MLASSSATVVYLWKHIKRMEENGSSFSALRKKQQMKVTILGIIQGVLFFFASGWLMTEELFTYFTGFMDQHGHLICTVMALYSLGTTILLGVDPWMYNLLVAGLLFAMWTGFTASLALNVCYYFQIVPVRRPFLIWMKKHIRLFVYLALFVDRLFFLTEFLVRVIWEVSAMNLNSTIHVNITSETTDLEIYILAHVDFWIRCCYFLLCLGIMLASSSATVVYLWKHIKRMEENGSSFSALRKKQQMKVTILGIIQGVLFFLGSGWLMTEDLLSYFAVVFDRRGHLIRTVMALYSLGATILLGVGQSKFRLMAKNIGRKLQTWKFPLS
ccT2R200-2, sequence (A0A2Z6FB19 1-321): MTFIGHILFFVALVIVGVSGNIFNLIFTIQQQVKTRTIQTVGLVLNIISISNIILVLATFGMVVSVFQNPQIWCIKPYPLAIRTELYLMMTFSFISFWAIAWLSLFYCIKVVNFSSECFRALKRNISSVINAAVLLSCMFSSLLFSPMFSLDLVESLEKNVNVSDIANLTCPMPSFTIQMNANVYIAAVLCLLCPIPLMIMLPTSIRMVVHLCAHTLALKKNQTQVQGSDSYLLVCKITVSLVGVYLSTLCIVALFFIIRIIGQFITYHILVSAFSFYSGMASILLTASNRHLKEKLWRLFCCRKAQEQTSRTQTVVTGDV

Compound: CCCc1cc(=O)[nH]c(=S)[nH]1 [PROP]
- response of ccT2R200-1 in screening of bitter compounds [1]: weakly responded
- response of ccT2R200-2 in screening of bitter compounds [2]: strongly activated
- response of ccT2R201 in screening of bitter compounds [3]: strongly activated
- response of ccT2R203-1 in screening of bitter compounds [4]: strongly activated

Compound: C=C1CC[C@@H]2[C@](C)(CO)[C@H](O)CC[C@@]2(C)[C@@H]1C/C=C1/C(=O)OC[C@H]1O [andrographolide]
- EC50 [1]: 182 ± 7 µM
- response of ccT2R200-1 in screening of bitter compounds [1]: strongly activated
- EC50 [2]: 335 ± 38 µM
- response of ccT2R200-2 in screening of bitter compounds [2]: strongly activated
- response of ccT2R202-2 in screening of bitter compounds [5]: weakly activated
- response of ccT2R203-1 in screening of bitter compounds [4]: weakly responded

Compound: O=C(N[C@H](CO)[C@H](O)c1ccc([N+](=O)[O-])cc1)C(Cl)Cl [chloramphenicol]
- response of ccT2R201 in screening of bitter compounds [3]: weakly responded

Compound: CC(C)[C@]12CC(=O)[C@H](C)[C@H]1C2 [α-thujon]
- response of ccT2R200-1 in screening of bitter compounds [1]: weakly responded

Compound: CC[N+](CC)(CC(=O)Nc1c(C)cccc1C)Cc1ccccc1 [denatonium benzoate]
- EC50 [3]: 44 ± 5 µM
- response of ccT2R201 in screening of bitter compounds [3]: weakly responded
- EC50 [6]: 300 to 3000 µM
- EC50 [7]: 300 to 3000 µM
- EC50 [8]: 300 to 3000 µM
- EC50 [9]: 300 to 3000 µM

Compound: CC1=C[C@H]2[C@H]3[C@H](C(C)=C4[C@H]5OC(=O)[C@@H](C)[C@@H]5CC[C@](C)(O)[C@@H]43)[C@@]13[C@@H]2[C@@](C)(O)CC[C@H]1[C@H](C)C(=O)O[C@@H]13 [absinthin]
- response of ccT2R200-1 in screening of bitter compounds [1]: weakly responded
- response of ccT2R200-2 in screening of bitter compounds [2]: weakly responded
- response of ccT2R203-1 in screening of bitter compounds [4]: weakly responded

Compound: CN(C)C=S [dimethyl-thioformamide]
- response of ccT2R200-1 in screening of bitter compounds [1]: weakly responded
- response of ccT2R203-1 in screening of bitter compounds [4]: weakly responded

Compound: O=C(O)c1cc(=O)c2c(OCC(O)COc3cccc4oc(C(=O)O)cc(=O)c34)cccc2o1 [cromolyne]
- response of ccT2R200-1 in screening of bitter compounds [1]: weakly responded

Compound: O=C1C[C@@H]2OCC=C3CN4CC[C@]56c7ccccc7N1[C@H]5[C@H]2[C@H]3C[C@H]46 [strychinine]
- response of ccT2R200-1 in screening of bitter compounds [1]: weakly responded
- response of ccT2R202-1 in screening of bitter compounds [10]: weakly activated

Compound: OCc1ccccc1O[C@@H]1O[C@H](CO)[C@@H](O)[C@H](O)[C@H]1O [D-(−)-salicin]
- response of ccT2R201 in screening of bitter compounds [3]: weakly responded

Compound: amarogentin
- response of ccT2R200-1 in screening of bitter compounds [1]: strongly activated
- response of ccT2R201 in screening of bitter compounds [3]: strongly activated

Compound: COc1cc2c(c(OC)c1OC)-c1ccc(OC)c(=O)cc1[C@@H](NC(C)=O)CC2 [colchicine]
- response of ccT2R201 in screening of bitter compounds [3]: weakly responded

Compound: C=C(C)[C@@H]1[C@H]2OC(=O)[C@@H]1[C@]1(O)C[C@H]3O[C@]34C(=O)O[C@H]2[C@]14C [picrotoxinin]
- EC50 [1]: 510 ± 26 µM
- response of ccT2R200-1 in screening of bitter compounds [1]: strongly activated
- response of ccT2R200-2 in screening of bitter compounds [2]: strongly activated
- EC50 ([4]; ccT2R203-1, dose-response with seven concentrations, HEK293T, luminescence AUC): 425 ± 99 µM
- response of ccT2R203-1 in screening of bitter compounds [4]: strongly activated
- response of drT2R4 [11]: does not respond

Compound: CNC(N)=S [methylthiourea]
- response of ccT2R203-1 in screening of bitter compounds [4]: weakly responded
